Source: PMC8920403 (Drug Delivery, 2022)

Assays:
[1] = tested on: corneal neovascularization (CNV); assay: Alkali burn injury induced CNV in mice; format: in vivo, BALB/c mice; settings: SRB-NLC 0.0125-0.05%, fluorescein staining
Procedure, shortened: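 Male BALB/c mice (20–25 g) were anaesthetised with 1% sodium pentobarbital i.p. (80 mg/kg) plus 0.4% oxybuprocaine drops. 2 μL of 0.1 M NaOH on filter paper was applied to the right central cornea for 20 s, then rinsed with 20 mL saline. Groups of 16 received saline, test-compound lipid carrier (0.05, 0.025 or 0.0125%) or dexamethasone drops, 5 μL twice daily for 7 days. On day 7, corneas from three mice per group were fixed in 4% paraformaldehyde for 48 h, paraffin-processed, and 5 µm sagittal sections were H&E stained.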

[2] = tested on: endothelial cells; settings: at a dose of 7.5 µg/mL (0.1–100 µg/mL studied); ref Thiele et al., 2013; cited from earlier work
[3] = tested on: experimental CNV; settings: oral administration, dose-dependent; ref Seo et al., 2012; cited from earlier work
[4] = tested on: neovascular corneal area; settings: topical solution 0.05 mg/mL SRB and 0.07 mg/mL DMSO; ref Yildirim et al., 2020; cited from earlier work
[5] = Ocular pharmacokinetics in rabbit eyes; format: in vivo, New Zealand White rabbits; settings: after single topical administration; limit of quantitation 0.01 μg/mL
Procedure, shortened: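 Forty-two male New Zealand White rabbits (2.0–2.5 kg) were split into lipid-carrier and suspension groups. Each received a single 50 μL instillation into the lower conjunctival sac of both eyes, with lids held closed for 15 s. At preset times, rabbits were killed with i.v. 4% phenobarbital sodium via the marginal ear vein. After a saline rinse of the ocular surface, aqueous humour was drawn at the limbus with a 26-G needle.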

[6] = tested on: PDGF-AB; assay: ELISA of PDGF-AB in cornea of alkali burn CNV mice; format: in vivo, BALB/c mice; settings: dexamethasone eye drops, days 3 and 7, P < 0.05
Procedure, shortened: (§1)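 Alkali-burn CNV mice (0.1 M NaOH, 20 s) were given saline, test-compound lipid carrier or dexamethasone drops, 5 μL twice daily. On days 3 and 7, five mice per group were killed. Corneas were weighed, frozen at −80 °C, thawed at 4 °C for 0.5 h and minced. Tissue was extracted in 100 μL RIPA on ice for 1.5 h and spun at 12,000 rpm, 4 °C, 5 min. ELISA absorbance was read at 450 nm and normalised to BCA total protein. Mean ± SD; one-way ANOVA, with t test for pairs.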

[7] = tested on: VEGF-A; assay: ELISA of VEGF-A in cornea of alkali burn CNV mice; format: in vivo, BALB/c mice; settings: dexamethasone eye drops, days 3 and 7, P < 0.05
Procedure, shortened: as §1

In the case of `CNC(=O)c1cc(Oc2ccc(NC(=O)Nc3ccc(Cl)c(C(F)(F)F)c3)cc2)ccn1` [SRB, Sorafenib], the “Recovery of corneal epithelial defects after alkali burn injury” value [1] is listed as “could effectively promote the recovery of corneal epithelial defects”, the “Toxic effects on endothelial cells” value [2] is listed as “no toxic effects” and the “Development of experimental CNV” value [3] is listed as “significantly reduced the development of experimental CNV”. The “Percentage of the neovascular corneal area vs DMSO alone” value [4] was “significantly lower” and the “SRB levels in the aqueous humor (AH)” value [5] was under 0.01 µg/mL.
With Dexamethasone sodium phosphate the “PDGF-AB level in corneal tissue vs saline group” value [6] was “significantly lower” and the “VEGF-A level in corneal tissue vs saline group” value [7] was “significantly lower”.
